TRPC4 block = TRPC4 (mouse) channel inhibition; Q9QUQ5; HEK293 TRPC4beta/mu-opioid, DAMGO-evoked Fluo4 calcium flux; active compounds read low; B-score at 10 µM; 0.39% of 300,000 active;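 active = B-score over 3 SD under the library average, no early fluorescence shift, positive overall ratio signal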
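Test system – stable TRPC4beta/mu-opioid receptor HEK293 cells · Probe or stimulus – DAMGO, a submaximal dose followed by a maximal one · Dosing – one concentration per compound · Signal – Fluo4 calcium fluorescence by kinetic imaging, 5 s 1 Hz baseline · Evaluation – per-well B score of integrated baseline-normalized Fluo4 ratio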
TRPC4 PAM = TRPC4 (mouse) allosteric potentiation. Q9QUQ5. HEK293 TRPC4beta/mu-opioid, DAMGO EC20, Fluo-4 Ca2+ flux; active compounds read high. B-score at 10 µM. 0.42% of 310,000 active. AID 2227;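 active = B-score of calcium response area above 5 SD of library B-scores, with initial fluorescence ratio within 5 SD of library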
TRPC6 activator = activates the mouse TRPC6 cation channel; Q61143; HEK293-TRPC6 membrane potential dye fluorescence; active compounds read high; B-score at 10 µM; 0.13% of 310,000 active; AID 2550;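 active = B-score of the integrated fluorescence ratio above library mean plus 3 SD, and starting fluorescence ratio within library mean plus 5 SD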;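 also: higher score means more depolarization so channel activation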
TRPC4 act = activators of mouse TRPC4 channel. B-score at 10 µM. 0.49% of 310,000 active. HEK293 TRPC4beta/mu-opioid, Fluo4 calcium fluorescence; active compounds read high. Q9QUQ5;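 active = B-score above 5 SD of library B-scores, and initial fluorescence ratio not above library mean plus 5 SD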;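 also: positive B-score marks a calcium rise read as TRPC4 activation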
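Material: TRPC4beta and mu-opioid receptor HEK293 stable cells | Incubation: 45 min room-temperature Fluo4 loading, 110 s read | Detection: Kinetic Fluo4 calcium fluorescence | Measure: Integrated baseline-normalised fluorescence ratio, converted to per-well B score | Benchmarks: Low control buffer alone, high control maximal DAMGO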
TRPC6 inh = blocks the mouse TRPC6 cation channel; B-score at 10 µM; Q61143; 1.1% of 310,000 active; AID 2553; HEK293-TRPC6, membrane potential dye, ACh-evoked depolarization; active compounds read low;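 active = B-score under library mean minus 3 SD, initial fluorescence not abnormally high, positive integrated signal ratio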;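 also: B-score derived from integrated fluorescence ratio over the kinetic read; more negative B-score means stronger inhibition of depolarization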
TRPC4 sel inh 2 = second check of whether TRPC6 inhibitors also affect mouse TRPC4 | HEK293 TRPC4/MOR, membrane potential dye fluorescence; channel activated by saturating DAMGO dose | 42% of 920 active | shares compounds with TRPC6 inh | inhibition, % at 10 µM | AID 2776;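 active = compounds whose fluorescence signal differed from control wells by over 3 SD, either direction, in both duplicate plates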
TRPC4 spec = mouse TRPC4 off-target activity of TRPC6 inhibitors; 61% of 920 active; HEK293 TRPC4/mu-opioid, membrane potential fluorescence; activity change, negative = inhibition, % at 10 µM; shares compounds with TRPC6 inh;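 active = rise or fall in signal beyond 3 SD of buffer-only wells in both replicate plates, either sign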;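 also: integrated kinetic ratio of fluorescence range over baseline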
HEK293 MPD ctr 2-1 = second counter-screen for TRPC6 inhibitors: parental HEK293 cells. shares compounds with TRPC6 inh. parental HEK293 membrane potential dye fluorescence; maximal acetylcholine challenge after compound addition. signal change vs control, % at 10 µM. 31% of 920 active. AID 2779;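 active = membrane potential signal moving either way by over 3 SD of the maximum-effect control, in both duplicate plates, meaning non-specific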
HEK293 MPD ctr-1 = parental HEK293 nonspecific activity of TRPC6 inhibitors; shares compounds with TRPC6 inh; parental HEK293 membrane potential dye fluorescence; membrane potential signal change, % at 10 µM; 60% of 920 active; AID 2780;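 active = membrane potential signal shifting up or down by more than 3 SD of buffer-only wells, on both duplicate plates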
HEK293 MPD ctr-2 = checks TRPC6 modulator effects in parental HEK293 cells. membrane potential dye fluorescence. shares compounds with TRPC6 inh. 51% of 2,400 active. membrane potential signal change, % at 10 µM. AID 488924;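 active = membrane potential signal moves up or down beyond 5 SD from buffer-only wells, on both duplicate plates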
HEK293 MPD ctr 2-2 = second counter-screen for TRPC6 modulators: effect in parental HEK293 cells | membrane potential dye fluorescence; after compound, maximal acetylcholine stimulation | 14% of 2,400 active | shares compounds with TRPC6 inh | inhibition, % at 10 µM;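 active = membrane potential signal drops by more than 5 SD from the mean control signal, in both duplicate plates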
TRPC4 ctr mod = mouse TRPC4 off-target activity of TRPC6 modulators; shares compounds with TRPC6 inh; HEK293 TRPC4/mu-opioid, membrane potential fluorescence; percent change from control (negative = decrease, positive = increase), % at 10 µM; 69% of 2,400 active; AID 488927;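 active = membrane potential signal moved up or down beyond 5 SD of buffer control wells, in both duplicate plates, actives on both sides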
TRPC4 ctr inh 2 = second check of whether TRPC6 modulators also affect mouse TRPC4. shares compounds with TRPC6 inh. HEK293 TRPC4/mu-opioid, membrane potential dye fluorescence; stimulated with maximal-effect DAMGO. inhibition, % at 10 µM. 55% of 2,400 active. AID 488928;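 active = drop in membrane potential signal beyond 5 SD of the control wells in both duplicate plates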;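 also: TRPC4 counter screen for TRPC6 hits run under conditions tuned for TRPC6 not TRPC4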
TRPC6 inh conf = confirmation of mouse TRPC6 inhibitors; shares compounds with TRPC6 inh; HEK293-TRPC6, membrane potential dye, ACh-evoked depolarization; inhibition, % at 10 µM; 43% of 3,300 active;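 active = fluorescence ratio falls more than 5 SD below the full-stimulation control mean, in both duplicate runs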;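 also: integrated fluorescence ratio of peak minus minimum over baseline after agonist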
TRPC6 act confirm = confirmation of mouse TRPC6 activators; shares compounds with TRPC6 inh; HEK293-TRPC6 membrane potential dye fluorescence, FDSS; activation, % at 10 µM; 11% of 2,800 active; AID 488961;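 active = ratio signal rise beyond 5 SD above unstimulated control wells' mean, seen in both duplicate runs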
A number is an active result; . = inactive; / = no result given; + = active, no number. A selection: hits, their analogues and other compounds. The true share with any hit is near 2.3%.

SMILES	TRPC4 block	TRPC4 PAM	TRPC6 activator	TRPC4 act	TRPC6 inh	HEK293 MPD ctr-2	HEK293 MPD ctr 2-2	TRPC4 ctr mod	TRPC4 ctr inh 2	TRPC6 inh conf	TRPC6 act confirm	others
COc1ccc(-c2c[n+](CC(=O)OC3CC(C)CCC3C(C)C)c3n2CCC3)cc1 (stereo not given)	.	.	.	.	-6.1	162%	.	28%	.	55%	/
COc1ccc(S(=O)(=O)NC(C)C(=O)Nc2ccc3c(c2)OCCO3)cc1OC (stereo not given)	.	.	.	.	-6.1	.	.	.	.	.	.
CC(NCCC(Cc1ccccc1)c1ccco1)c1ccccc1 (stereo not given)	-6	.	12.1	.	-5.57	167.0%	.	42.5%	39.5%	.	36.5%
CCCCN(C)C(=O)CCC(=O)Nc1ccc2nc(N3CCOCC3)cc(C)c2c1	.	.	.	.	-7.64	/	/	/	/	.	.	TRPC4 sel inh 2=.;TRPC4 spec=-20.1%;HEK293 MPD ctr 2-1=.;HEK293 MPD ctr-1=-326.0%
COc1cccc2cc(C(=O)NCCc3ccccc3)oc12	.	.	.	.	-6.2	90%	.	16%	.	.	/
O=C(Nc1cccc(C(F)(F)F)c1)Nc1ccon1	.	.	.	.	.	/	/	/	/	/	/
N#Cc1cc2c(cc1NC(=O)CCn1cnnn1)OCO2	.	.	.	.	.	/	/	/	/	/	/
CCOC(=O)c1cn(CC)c2ccc(Br)cc2c1=O	.	.	.	.	-6	-106%	.	-16%	.	.	.
C/C(=N\Nc1ncnc2sc(C)c(C)c12)c1ccccn1	.	15	17	.	.	316%	.	50%	.	.	75%
COCC(C)OC(=O)C(C#N)c1nc2ccccc2nc1N1CCN(Cc2ccccc2)CC1 (stereo not given)	.	.	.	.	.	/	/	/	/	/	/
CN1CCN(c2ccc(NC(=O)c3ccc(Cl)cc3Cl)cc2)CC1	.	.	.	.	-5.9	.	.	.	.	.	.
CCOC(CNC(=O)CN1C(=O)COc2ccc(S(=O)(=O)N3CCCC3)cc21)OCC	.	.	.	.	.	/	/	/	/	/	/
CN(C)c1ccc2c3c(ccc(N(C)C)c13)C(=O)OC2	.	.	.	.	-6	-408%	.	-68%	44%	.	.
Cc1nc(-c2ccc(-n3nncc3-c3ccco3)cc2)cs1	.	.	.	.	.	/	/	/	/	/	/
COc1cc(CNCCc2ccc(S(N)(=O)=O)cc2)ccc1OCC(=O)NC1CCCCC1	.	.	11.8	47	-12.1	.	.	.	.	.	.
Cc1nc2cc(NCc3ccc(Cl)cc3)ccc2n1C	.	.	.	.	-7.1	/	/	/	/	60%	.	TRPC4 sel inh 2=51%;TRPC4 spec=-15%;HEK293 MPD ctr 2-1=.;HEK293 MPD ctr-1=-300%
Cn1ncc(Br)c1C(=O)OCC(=O)Nc1nc(-c2ccccc2)cs1	.	.	.	.	.	/	/	/	/	/	/
CCCn1cnc2cc(NCc3ccc(Br)cc3)ccc21	.	.	.	.	.	/	/	/	/	/	/
CN(CC(=O)Nc1ccc(Cl)cc1)C(=O)CCC1CCCC1	.	.	.	.	.	/	/	/	/	/	/
Cn1c(=O)c(C#N)c(-c2ccc(F)cc2)c2cc(C(=O)c3cc(Cl)cc(Cl)c3O)cnc21	.	.	.	.	-9.38	/	/	/	/	76.2%	.	TRPC4 sel inh 2=43.5%;TRPC4 spec=-13.3%;HEK293 MPD ctr 2-1=.;HEK293 MPD ctr-1=-158.5%
CN(CC(=O)Nc1ccc(F)cc1)C(=O)COC(=O)c1cc(S(=O)(=O)N(C)C)ccc1N1CCCC1	.	.	.	.	.	/	/	/	/	/	/
COc1ccc(-n2ncc(C(C)NS(=O)(=O)c3cccs3)c2C)cc1 (stereo not given)	.	.	.	.	.	/	/	/	/	/	/
CCN1CCN(c2cc(C)c3cc(NC(=O)c4cnccn4)ccc3n2)CC1	.	.	.	.	-5.9	.	69%	11%	29%	.	.
COc1cc(/C=N/Nc2nc(N3CCCC3)nc(N3CCCC3)n2)ccc1OCc1ccccc1F	.	.	.	.	-7.4	/	/	/	/	.	.	TRPC4 sel inh 2=.;TRPC4 spec=-14%;HEK293 MPD ctr 2-1=.;HEK293 MPD ctr-1=.
COc1ccccc1Nc1nc(N)nc(CSC(=S)N2CCC(C)CC2)n1	.	.	.	.	-5.5	.	.	.	.	77.5%	/
SMILES	TRPC4 block	TRPC4 PAM	TRPC6 activator	TRPC4 act	TRPC6 inh	HEK293 MPD ctr-2	HEK293 MPD ctr 2-2	TRPC4 ctr mod	TRPC4 ctr inh 2	TRPC6 inh conf	TRPC6 act confirm	others
CN(C)C(CNC(=O)CNC(=O)c1ccc2ccccc2c1)c1ccccc1 (stereo not given)	.	.	.	.	.	/	/	/	/	/	/
O=C1CCCC(=O)C1=C1SCCCS1	.	.	.	.	.	/	/	/	/	/	/
Cc1ccc2cc(/C=N/NC(=O)CN3CCCCC3)c(Cl)nc2c1	.	.	.	.	.	/	/	/	/	/	/
COc1cc(C(=O)Nc2c(C(=O)O)[nH]c3ccc(Br)cc23)cc(OC)c1OC	.	.	.	.	.	/	/	/	/	/	/
COc1ccc(OC)c(N2C(=O)CC(Cc3ccc(C)cc3)C2=O)c1 (stereo not given)	.	.	.	.	.	/	/	/	/	/	/
CCCCc1cc(=O)oc2cc(O)ccc12	.	.	.	.	.	/	/	/	/	/	/
Cc1c(C(=O)OC(C)C(C)C[N+](C)(C)C)oc2ccccc12 (stereo not given)	.	.	.	.	-7.5	.	64%	.	.	72%	.
Cc1ccc(-n2c(-c3ccccc3)c[n+]3c2CCC3)cc1	.	.	.	.	.	/	/	/	/	/	/
Cc1cccn2c(=O)c3cc(C(=O)NCCN4CCOCC4)c(=N)n(CCc4ccccc4)c3nc12	.	.	.	.	-5.5	.	104%	.	52%	.	.
CCN(CC(=O)Nc1cc(Cl)ccc1C)C(=O)CCS(=O)(=O)c1ccc(C)cc1	.	.	.	.	-5.55	.	.	13.0%	.	.	.
CCC(=O)N1CCN=C1SCc1cccc(F)c1	.	.	.	.	.	/	/	/	/	/	/

Screens: PubChem BioAssay, Johns Hopkins Ion Channel Center
